Fewer inactive variants are shown than the library holds.
B1: tRNA (parent)
chain: GUUCCGUUGGCGUAAUGGUAACGCGUCUCCCUCCUAAGGAGAAGACUGCGGGUUCGAGUCCCGUACGGAACG

Variants of: B1
Test: yeast fitness relative to wild type (ratio to wild type); higher = fitter; tRNA-Arg(CCU), competitive growth, 37 C, YPD
How it was run: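 Amplicons of the tRNA-Arg(CCU) gene were sequenced, 100-nucleotide paired-end, from the start population and from each end population of a pooled yeast competition. The competition, in six parallel replicates, lasted 24 hours in YPD at 37°C. Fitness relative to wild type was calculated from changes in genotype frequencies. Genotypes had to have ≥ 100 starting reads, and estimates < 0.5 were set to 0.5.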

Variant | yeast fitness
C33G A65G | 0.734
C34G C49U | 0.708
C33A A40G | 0.683
U32G G50A | 0.714
C34A U47G C49G C60G | 0.571
C33G A42G G52A C62A A70U | 0.589
C33U C34A A43C G48A | ≤ 0.5
C34A G51A | 0.656
C33U U54C G58A | 0.643
C34G A40C A43U | ≤ 0.5
C34G C62A G63A | ≤ 0.5
C33A C46G C60U | 0.76
C33U C34A U53G U54A | 0.588
U32G C49G | 0.602
C33G C66U | 0.787
C33G C66A | ≤ 0.5
U32G G68C | 0.703
C34G A43C C49U G56A | ≤ 0.5
C33G G41A G50A | 0.624
C33G C62U | 0.758
C33U A36G G41A C61G | ≤ 0.5
C34G A42C | 0.573
U32G G41C | 0.597
C33A U35A C62U | 0.617

Variant | yeast fitness
C33U G44C C49U | 0.531
C34A A42U A45G | ≤ 0.5
C33G U35C U59A | 0.594
C34G G63A G67A | ≤ 0.5
U32G G48C A65C | 0.574
C33A U35C C46U C49U G52C C61U C66U A69U | 0.528
C34G C55G U59C C60U G67U A70C | ≤ 0.5
C33A A43C G50A A57U C60G | ≤ 0.5
C33U A45U | 0.837
C33G G38A | 0.684
C33G C34U G38C U47A | 0.517
C34G C49G C61U U64A | ≤ 0.5
C34A A57G | 0.715
C34A A57C | ≤ 0.5
C34G G41A A42C G67C | 0.597
C33U A43C G63C | ≤ 0.5
C33G A45G C55G G56C | ≤ 0.5
C34A U64C | 0.834
C33G U53A C60U | 0.637
C34G A36C C55G | ≤ 0.5
C33U G38A C46U | 0.562
C34G C49G U54A A57C G68A | ≤ 0.5
C33U A43U C49A G50C C61U C66U | ≤ 0.5
C33G A42C C66G A70G | ≤ 0.5

Variant | yeast fitness
C34G A42C G51C | 0.525
C33G C60A | 0.715
C33G C60G | ≤ 0.5
C34A C60G G68A | 0.688
C33U U47A | 0.829
C34A A57U U59A | ≤ 0.5
C33U A43G G52A | ≤ 0.5
C33G A40C C62G | ≤ 0.5
C33U U35A | ≤ 0.5
C33U U35C | 0.579
C34A A45G G63C | 0.676
C33G G41A A69C | ≤ 0.5
C33U A43U C49G G50C A65C | ≤ 0.5
C34A G68U | 0.647
C34A G68C | 0.841
C33G G48A | 0.629
C34A A42U C61G A65U | ≤ 0.5
C34A A37C | 0.713
C33U A43U C55U | ≤ 0.5
C34A A36C G67A | ≤ 0.5
C33A C46U U59C G67A G68C | ≤ 0.5
C34A A40C U54C C66U | 0.623
C33U A42G C46A | 0.644
C34G A69U A70C | 0.696

Variant | yeast fitness
C33U G41A C49U C61G | ≤ 0.5
C34A A45G A57U C66U | ≤ 0.5
C34G C55U G63A | ≤ 0.5
C33G A42U C61G | ≤ 0.5
C33G A37U A40C A69U | 0.543
C33A C34G | 0.755
C33A C34A | 0.621
C33A A45G A70U | 0.638
C33G G41C A43C | ≤ 0.5
C34G C49G U54C C61U A69G | ≤ 0.5
C33G G44A G56A C61U | ≤ 0.5
C33U A43U C49G G50C C60G | ≤ 0.5
C33U C55U | 0.586
C33U G48A | 0.678
C33A C34G C60A A70C | ≤ 0.5
C33A G39C C49U U54A | ≤ 0.5
C34A A40C A42U | ≤ 0.5
C33U A65U C66U | ≤ 0.5
C33G A40G C66G | 0.698
C34G C49U A65C | 0.532
U32G G56A G63C | ≤ 0.5
C34A C66U | 0.764
C34A C66G | 0.647
C33G U53A | 0.65

Variant | yeast fitness
C33G U64A | ≤ 0.5
C34A C55G G58A U64C A65C | ≤ 0.5
C33G A36G | 0.699
C33G U35C U59A A69U | 0.657
C34G A40U A43C C46A G63C | ≤ 0.5
C33U G48A C60U U64G A65U A69C | 0.571
C34G C49G C61U A70C | ≤ 0.5
C33U A42C | 0.63
C34A G50C G51A C61G | ≤ 0.5
C33U G68C | 0.686
C33U A36C A37G U64C | ≤ 0.5
U32G G39C A43G G52C | 0.571
C33G A57G C61G G63A A65G C66U | ≤ 0.5
C33U A37C G67U A69U | ≤ 0.5
C34G G38C | 0.587
C34G G38A | 0.624
C34G U35C | 0.613
U32G G56C | ≤ 0.5
U32G C61U C66U | 0.577
C33G G67A | 0.672
C33G G52A | 0.582
C33G G44A U47C A57G | ≤ 0.5
C33U C61U C66G | 0.543
C34G A45C C62G | ≤ 0.5

Variant | yeast fitness
C33A A36C A43U C46G C62G A69U | ≤ 0.5
C34A A65U | 0.736
C33U G51A A65U | ≤ 0.5
U32G G39C G52C C61U | ≤ 0.5
C33A A36U G63A | ≤ 0.5
C34G A40C G44A | ≤ 0.5
C34A C60G A70C | ≤ 0.5
C33A C61A C62U C66U | 0.562
C33G C55A G58A | 0.609
C34G G68U | 0.638
C34G A42G C62U | 0.589
C33U A65U | 0.816
C34G G48C | 0.519
C34G C62G | 0.559
C33G C60A C66G | ≤ 0.5
C33G C34G C46G | ≤ 0.5
U32G C62A | 0.512
U32G C62U | 0.625
C33G U47G G56A A57G A69U | ≤ 0.5
U32G C46A C66U | 0.538
U32G U35G A36C C61G A70G | 0.583
U32G G39C C62G G68A | ≤ 0.5
C34A A40U | 0.705
C34A A40G | 0.609

Variant | yeast fitness
C34G A45G | 0.657
C34G A45C | 0.569
C33G G52A U64C C66U G67A | ≤ 0.5
C34G G39C | 0.58
C34G G39A | 0.703
C33A G58C C62G U64G | ≤ 0.5
C33U C34A G38C G52A | ≤ 0.5
C33A A36C C46G C62G A69U | ≤ 0.5
U32G C61U C66U A69G | ≤ 0.5
C34A A42U U54A A57U | 0.511
C33U G39A | 0.626
C33U G39C | 0.622
C33G G38C G41C A43C U47G G67C | 0.582
C33A G38C C46A G58C | 0.698
U32G C34U A57G | 0.561
C34A A42U G68A | ≤ 0.5
C33A C55G | 0.564
C34A U54A G67A | ≤ 0.5
C33U G44C | 0.601
C33G G51C G68A A69C | 0.607
C33G G44A G56A A65G | 0.554
C33A A37U C62A A70C | 0.605
C34A C46U A65C | 0.569
